# Results taken from ChEMBL document CHEMBL1136142, “Synthesis, biological evaluation and DNA binding properties of novel bleomycin analogues” (Bioorg Med Chem Lett, 2003).
# Key:
# BGC-823 = assay: In vitro antitumor activity against BGC-823 cell lines by using MTT assay; assay type: functional, cell-based; details: Homo sapiens
# Summary of the method: (§1)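 Tetrazolium salt (MTT) read-out of in vitro growth inhibition; the reported value is the concentration producing 50% inhibition (IC50).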
# HeLa = assay: In vitro antitumor activity against HeLa cell lines by using MTT assay; assay type: functional, cell-based; details: Homo sapiens; summary of the method: as §1
Structure (SMILES),IC50 (BGC-823),IC50 (HeLa)
CCCC(=O)NCCCCNCCCNC(=O)c1csc(-c2csc(CCNC(=O)[C@@H](NC(=O)[C@@H](C)C(O)C(C)NC(=O)[C@@H](NC(=O)c3nc([C@H](CC(N)=O)NCC(N)C(N)=O)nc(N)c3C)[C@@H](O[C@@H]3O[C@@H](CO)[C@@H](O)[C@@H](O)[C@@H]3OC3O[C@H](CO)[C@@H](O)[C@H](OC(N)=O)[C@@H]3O)c3c[nH]cn3)[C@@H](C)O)n2)n1 (some centres undefined),2.62 µM,13.8 µM
Cc1c(N)nc([C@H](CC(N)=O)NCC(N)C(N)=O)nc1C(=O)N[C@H](C(=O)NC(C)C(O)[C@H](C)C(=O)N[C@H](C(=O)NCCc1nc(-c2nc(C(=O)NCCCNCCCCNC=O)cs2)cs1)[C@@H](C)O)[C@@H](O[C@@H]1O[C@@H](CO)[C@@H](O)[C@@H](O)[C@@H]1O[C@H]1O[C@H](CO)[C@@H](O)[C@H](OC(N)=O)[C@@H]1O)c1c[nH]cn1 (some centres undefined),31 µM,12.2 µM
Cc1c(N)nc([C@H](CC(N)=O)NCC(N)C(N)=O)nc1C(=O)N[C@H](C(=O)NC(C)C(O)[C@H](C)C(=O)N[C@H](C(=O)NCCc1nc(-c2nc(C(=O)NCCC[S+](C)C)cs2)cs1)[C@@H](C)O)[C@@H](O[C@@H]1O[C@@H](CO)[C@@H](O)[C@H](O)[C@@H]1O[C@H]1O[C@H](CO)[C@@H](O)[C@H](OC(N)=O)[C@@H]1O)c1c[nH]cn1 (some centres undefined),10.1 µM,16.2 µM

# Results, then the compound that gave them:
IC50 (BGC-823),IC50 (HeLa),Structure (SMILES)
22.1 µM,15.3 µM,CC(=O)NCCCCNCCCNC(=O)c1csc(-c2csc(CCNC(=O)[C@@H](NC(=O)[C@@H](C)C(O)C(C)NC(=O)[C@@H](NC(=O)c3nc([C@H](CC(N)=O)NCC(N)C(N)=O)nc(N)c3C)[C@@H](O[C@@H]3O[C@@H](CO)[C@@H](O)[C@@H](O)[C@@H]3O[C@H]3O[C@H](CO)[C@@H](O)[C@H](OC(N)=O)[C@@H]3O)c3c[nH]cn3)[C@@H](C)O)n2)n1 (some centres undefined)
6.46 µM,14.4 µM,CCC(=O)NCCCCNCCCNC(=O)c1csc(-c2csc(CCNC(=O)[C@@H](NC(=O)[C@@H](C)C(O)C(C)NC(=O)[C@@H](NC(=O)c3nc([C@H](CC(N)=O)NCC(N)C(N)=O)nc(N)c3C)[C@@H](O[C@@H]3O[C@@H](CO)[C@@H](O)[C@@H](O)[C@@H]3O[C@H]3O[C@H](CO)[C@@H](O)[C@H](OC(N)=O)[C@@H]3O)c3c[nH]cn3)[C@@H](C)O)n2)n1 (some centres undefined)
10.8 µM,14.8 µM,Cc1c(N)nc([C@H](CC(N)=O)NCC(N)C(N)=O)nc1C(=O)N[C@H](C(=O)NC(C)C(O)[C@H](C)C(=O)N[C@H](C(=O)NCCc1nc(-c2nc(C(=O)NCCCNCCCCNC(=O)c3ccccn3)cs2)cs1)[C@@H](C)O)[C@@H](O[C@@H]1O[C@@H](CO)[C@@H](O)[C@@H](O)[C@@H]1O[C@H]1O[C@H](CO)[C@@H](O)[C@H](OC(N)=O)[C@@H]1O)c1c[nH]cn1 (some centres undefined)
7.46 µM,11.7 µM,Cc1c(N)nc([C@H](CC(N)=O)NCC(N)C(N)=O)nc1C(=O)N[C@H](C(=O)NC(C)C(O)[C@H](C)C(=O)N[C@H](C(=O)NCCc1nc(-c2nc(C(=O)NCCCNCCCCNC(=O)c3ccccc3)cs2)cs1)[C@@H](C)O)[C@@H](O[C@@H]1O[C@@H](CO)[C@@H](O)[C@@H](O)[C@@H]1O[C@H]1O[C@H](CO)[C@@H](O)[C@H](OC(N)=O)[C@@H]1O)c1c[nH]cn1 (some centres undefined)
